PHOSPHO1 inh = blocks human PHOSPHO1 phosphatase activity; inhibition, % at 13.3 µM; AID 1565; Q8TCT1; recombinant PHOSPHO1, absorbance phosphatase assay; 1.1% of 290,000 active; in the data active means inhibition above about 60%
Target sequence (Q8TCT1 whole entry, looked up): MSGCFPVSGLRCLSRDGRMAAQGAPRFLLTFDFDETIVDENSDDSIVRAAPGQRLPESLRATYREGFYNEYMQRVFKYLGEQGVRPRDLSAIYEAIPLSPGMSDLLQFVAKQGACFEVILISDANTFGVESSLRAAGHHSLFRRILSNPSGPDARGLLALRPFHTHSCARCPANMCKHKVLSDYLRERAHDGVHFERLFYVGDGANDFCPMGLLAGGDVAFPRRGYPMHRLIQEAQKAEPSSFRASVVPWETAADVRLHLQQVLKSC
core dimer inh = HCV core protein dimerization inhibition. TR-FRET GST/Flag-core106 dimerization, 1536-well. inhibition, % at 5 µM. 0.33% of 300,000 active. AID 1899;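 active means inhibition above the mean of all tested compounds plus 3 SD, set per screening campaign, cut at about 45% in these data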
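test system = GST/Flag-tagged HCV core106 proteins | probe or stimulus = Eu donor and XL665 acceptor anti-tag antibodies | times = compound-protein-antibody incubation 4 h at 22.5 °C | signal = TR-FRET, excitation 340 nm, emission 617 and 671 nm | measure = percent inhibition of core106 dimerization signal | controls = wells lacking GST-core106 and wells with excess unlabelled core106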
IMP-1 inhibitor = inhibitors of Pseudomonas aeruginosa IMP-1 metallo-beta-lactamase; purified IMP-1, nitrocefin hydrolysis, epi-absorbance fluorescence; inhibition, % at 5.6 µM; 0.45% of 290,000 active; AID 1556;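 active means inhibition above the mean plus 3 SD of all compounds in the same screening run, cut at about 4.5% in these data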;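 further: 0% = IMP-1 with DMSO and 100% = DMSO wells lacking enzyme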
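Assay system: purified recombinant IMP-1 beta-lactamase. Input: IMP-1 0.2 nM before substrate addition. Buffer or medium: Zinc- and detergent-supplemented HEPES buffer, pH 7.1. Schedule: 25 °C, 15 min preincubation, 25 min reaction. Signal: Epi-absorbance fluorescence, 480 nm excitation, 530 nm emission. Evaluation: percent inhibition from optical density relative to buffer-blank wells.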
VIM-2 inhibitor = inhibitors of Pseudomonas aeruginosa VIM-2 metallo-beta-lactamase | purified VIM-2, nitrocefin hydrolysis, epi-absorbance fluorescence | inhibition, % at 5.6 µM | 0.89% of 290,000 active | AID 1527;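 active means inhibition above the mean of all tested compounds plus 3 SD, cutoff set per screening run, cut at about 7.5% in these data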;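 further: red hydrolysis product quenches plate fluorescence so inhibitors raise well fluorescence; 0% = enzyme with DMSO and 100% = DMSO without enzyme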
SUMO HTRF inh = SUMOylation inhibition | P63279 | HTRF SUMOylation assay, SAE1/SAE2 + UBC9, in vitro | inhibition, % at 35 µM | 0.36% of 290,000 active | AID 2006; in the data active means inhibition above about 50%, passing the limit was not always enough
Target sequence (P63279 whole entry, looked up): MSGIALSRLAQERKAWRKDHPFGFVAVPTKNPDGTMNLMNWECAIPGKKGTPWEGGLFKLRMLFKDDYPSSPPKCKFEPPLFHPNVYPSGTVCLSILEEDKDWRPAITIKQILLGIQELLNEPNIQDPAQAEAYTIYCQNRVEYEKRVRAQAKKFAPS
NS3 helicase inh = blocks Hepatitis C virus NS3 helicase unwinding; NS3 helicase DNA unwinding, Cy5 molecular beacon fluorescence; inhibition, % at 10.9 µM; 0.56% of 290,000 active;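 active means inhibition above the mean of all tested compounds plus 3 SD, set per campaign, cut at about 35% in these data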;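 further: 0% = DMSO wells and 100% = thioflavine S control wells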
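Material: hepatitis C virus NS3 helicase domain fragment enzyme; measured by: Cy5 fluorescence, 0 and 60 min reads; control set: DMSO and thioflavine S; incubation: 60 min unwinding reaction at 25 °C after ATP addition; read-out basis: % inhibition from 60/0 min fluorescence ratio, DMSO 0%, thioflavine S 100%; repeats: singlicate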
Active calls of the source: *. A selection: hits, their analogues and other compounds. The true share with any hit is near 3.1%.

`COC(=O)[C@@H]1Cc2c([nH]c3ccccc23)C(C)(C)N1C(=O)CCl` gave PHOSPHO1 inh 18, IMP-1 inhibitor -2, VIM-2 inhibitor 0, SUMO HTRF inh 18 and NS3 helicase inh -3.
CC(/C=C1\SC(=S)N(CCC(=O)Nc2nc(C)cs2)C1=O)=C\c1ccccc1 was read as PHOSPHO1 inh 30, core dimer inh 12, IMP-1 inhibitor 0, VIM-2 inhibitor -2, SUMO HTRF inh -3 and NS3 helicase inh 9.
Screening CCN1CCN(CCCNC(=O)c2ccc3c(Cl)c4c(nc3c2)CCCC4)CC1 returned PHOSPHO1 inh 34, core dimer inh 2, IMP-1 inhibitor -1, VIM-2 inhibitor 11*, SUMO HTRF inh 12 and NS3 helicase inh -17.
Screening O=C1C2CC=C(Cl)CC2C(=O)N1CCc1ccccc1 (stereo unspecified) returned PHOSPHO1 inh -1, core dimer inh 8, IMP-1 inhibitor 6.9*, VIM-2 inhibitor -1, SUMO HTRF inh 8 and NS3 helicase inh 13.
Screening Cc1ccc2c(c1)C1CN(C)CCC1N2CC(=O)N(C)c1ccccc1 (stereo unspecified) returned PHOSPHO1 inh 83*, core dimer inh -2, IMP-1 inhibitor -3, VIM-2 inhibitor 0, SUMO HTRF inh 1 and NS3 helicase inh -9.
`O=C1NC(c2ccc(Br)cc2)=N/C1=C/c1ccco1` gave PHOSPHO1 inh 6, core dimer inh -6, IMP-1 inhibitor -1, VIM-2 inhibitor 0, SUMO HTRF inh 51* and NS3 helicase inh 0.
`N#Cc1c2c(c(NCCN3CCOCC3)n3c1nc1ccccc13)CCCC2` gave PHOSPHO1 inh 24, core dimer inh 3, IMP-1 inhibitor -3, VIM-2 inhibitor 3, SUMO HTRF inh 21 and NS3 helicase inh 2.
Screening NNc1ncnc2scc(-c3ccc(Cl)cc3)c12 returned PHOSPHO1 inh -7, core dimer inh -3, IMP-1 inhibitor -4, VIM-2 inhibitor -1, SUMO HTRF inh 9 and NS3 helicase inh -11.
Screening COc1ccc(N=C2NC(=O)/C(=C/C=C/c3ccccc3)S2)cc1 returned PHOSPHO1 inh 18, core dimer inh 22, IMP-1 inhibitor -1, VIM-2 inhibitor -1, SUMO HTRF inh 28 and NS3 helicase inh -13.
`Sc1oc(-c2ccccc2)cc1C=Nc1ccccc1` gave PHOSPHO1 inh 91*, core dimer inh -15, IMP-1 inhibitor -1, VIM-2 inhibitor -1, SUMO HTRF inh 32 and NS3 helicase inh 13.
Screening COc1ccc(CN2CN(c3ccc(Cl)cc3)C(=O)N(n3cnnc3)C2)cc1 returned PHOSPHO1 inh 32, core dimer inh -1, IMP-1 inhibitor 0, VIM-2 inhibitor 0, SUMO HTRF inh 27 and NS3 helicase inh 0.
`COc1cc(CNc2ccccc2SC)ccc1O` gave PHOSPHO1 inh 72*, core dimer inh -10, IMP-1 inhibitor -3, VIM-2 inhibitor 1, SUMO HTRF inh 5 and NS3 helicase inh -5.
For CC1Cc2cc(/C(O)=C3/C(=O)C(=O)N(CCCn4ccnc4)C3c3cccc([N+](=O)[O-])c3)ccc2O1 (stereo unspecified) the results were PHOSPHO1 inh 2, core dimer inh 2, IMP-1 inhibitor -1, VIM-2 inhibitor -2, SUMO HTRF inh 11 and NS3 helicase inh 18.
`COC(=O)c1ccc(CC(=O)c2ccc(O)cc2O)o1` gave PHOSPHO1 inh 64*, core dimer inh 2, IMP-1 inhibitor 0, VIM-2 inhibitor -1, SUMO HTRF inh 0 and NS3 helicase inh 13.
For Cc1ccc(C2=NNC(=O)C(c3ccc(Cl)cc3)C2)cc1 (stereo unspecified) the results were PHOSPHO1 inh -4, core dimer inh 10, IMP-1 inhibitor 0, VIM-2 inhibitor -5, SUMO HTRF inh 5 and NS3 helicase inh -6.
O=C(Nc1ccc(-c2nc3ccccc3[nH]2)cc1)c1cccc(N2C(=O)CCC2=O)c1 was read as PHOSPHO1 inh -6, core dimer inh -2, IMP-1 inhibitor -2, VIM-2 inhibitor -1, SUMO HTRF inh 65* and NS3 helicase inh -26.
